Experiment [1] can be described thus: Ratio of Kcat to Kinact for beta-lactamase OXA-1 expressed in Escherichia coli BL21 (DE3) using nitrocefin substrate by spectrophotometry. In a few lines: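 Partition ratio kcat/kinact set by turnover number: purified OXA-1 (40 μM) mixed 1:1 with inhibitor, 23°C, 50 mM sodium phosphate plus 20 mM bicarbonate, nitrocefin as reporter; inactivation followed up to 900 s and recovery of activity checked to 24 h.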

A short description of experiment [2]: Binding affinity to beta-lactamase OXA-1 expressed in Escherichia coli BL21 (DE3) assessed as compound-enzyme covalent attachment by electrospray ionization mass spectrometry. The method in brief:
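Purified OXA-1 (40 μM) incubated 15 min with 1.2 mM inhibitor (30:1 inhibitor:enzyme) in 20 mM diethanolamine, pH 8.6; protein diluted in acetonitrile-1% formic acid to 10 μM and analysed intact by nanospray ESI-QTOF MS; deconvoluted spectra compared with apo enzyme (theoretical mass 28,132 Da).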

Experiment [3] is described as follows: Ratio of Kinact to Ki for beta-lactamase OXA-1 expressed in Escherichia coli BL21 (DE3) using nitrocefin substrate by spectrophotometry. The method in brief: (§1)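 Periplasmic OXA-1 (IPTG-induced, purified by isoelectric focusing ± gel filtration) assayed at 23°C in 50 mM sodium phosphate with 20 mM bicarbonate; 18 nM enzyme, 75 μM nitrocefin read at 482 nm with rising inactivator (penems 50–1,100 nM, tazobactam 50–3,000 μM). kobs from time-course fits plotted against inhibitor concentration gave kinact, then Ki.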

The nature of experiment [4]: Inhibition of beta-lactamase OXA-1 expressed in Escherichia coli DH10B assessed as reduction of piperacillin MIC at 4 mg/L. The method in brief: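 E. coli DH10B carrying plasmid RGN238 blaOXA-1 tested by agar dilution on Luria Bertani agar, 10⁴ CFU/spot from a Steers replicator; inhibitor held fixed at 4 μg/ml while piperacillin was raised in doubling dilutions.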

A short description of experiment [5]: Inhibition of beta-lactamase OXA-1 expressed in Escherichia coli BL21 (DE3) using nitrocefin substrate by spectrophotometry. In a few lines:
as §1

pKi: −log10 of the molar value. The source made the active and inactive calls. No cut-off for these calls is given here.

Turning to `O=C(O)C1=CS[C@@H]2/C(=C\c3cc4n(n3)CSC4)C(=O)N12` [PENEM-1], the figures for the Ratio in experiment [1] and in experiment [3] were 0 and 2.9 µM⁻¹ s⁻¹, respectively. The inhibition entry in experiment [2] and in experiment [4] was “Active” in each case. Besides, the negative logarithm of the Ki (pKi) (usually the negative decadic logarithm of the Ki, by convention in mol/L) in experiment [5] was 7.35. The same compound showed a Kinact in experiment [5] of 0.13 s⁻¹.

On to `O=C(O)C1=CS[C@@H]2/C(=C\c3cc4n(n3)CSCC4)C(=O)N12` [PENEM-2], for which the Ratio is 0 in experiment [1] and 9.2 µM⁻¹ s⁻¹ in experiment [3]. Also, the inhibition result in experiment [2] and in experiment [4] was “Active” throughout. Further, in experiment [5], the negative logarithm of the Ki (pKi) is 7.92. The compound further yielded a Kinact in experiment [5] of 0.11 s⁻¹.

Consider `C[C@]1(Cn2ccnn2)[C@H](C(=O)O)N2C(=O)C[C@H]2S1(=O)=O` [TAZOBACTAM], for which, in experiment [1], the Ratio turned out to be 349. Besides, the Ratio in experiment [3] is 0.0015 µM⁻¹ s⁻¹. In experiment [5], this compound had a negative-log Ki (pKi) of 4.10 and a Kinact of 0.12 s⁻¹.

The record behind these values is ChEMBL document CHEMBL1671863, “Inhibition of OXA-1 beta-lactamase by penems” (Antimicrob Agents Chemother, 2008).
